Source: paper PMC8842743 (Journal of Alzheimer's Disease Reports, 2022)

Assays:
[1] = target: Porcine gastric mucosa pepsin (Sus scrofa, UniProt P00791); test: Pepsin FRET assay; assay type: biochemical; conditions: read-out: Pepsin FRET Assay Absolute IC50; n = 2; value (SD)
[2] = test system: Aβ1-x, C99, sAβPPβ in PDAPP mice; test: In vivo pharmacodynamics in PDAPP mice; set-up: species or system mouse; conditions: 3.0 mg/kg oral
Procedure, shortened: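 Young (2–3 months) female PDAPP mice (n = 6–8 per group) got a single oral gavage of vehicle (7% Pharmasolve, 10 mL/kg) or 0.3, 1.0 or 3.0 mg/kg. Hippocampal and cortical Aβ1–x, C99 and sAβPPβ were measured in brain extracts 3 h post-dose. In a time course (3.0 mg/kg, n = 6), hippocampal and CSF Aβ1–x were measured at 3, 6, 9 and 12 h. Statistics: ANOVA, then Tukey post hoc, p < 0.05.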

[3] = Brain homogenate protein binding; assay type: in vitro ADME, mouse; conditions: equilibrium dialysis
Procedure, shortened: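 Fraction unbound was determined in vitro by equilibrium dialysis of mouse brain homogenate or dog plasma. Unbound concentrations were derived by multiplying the total measured concentrations by this fraction unbound.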

[4] = test system: Aβ1-x in plasma and CSF of beagle dogs; test: Pharmacodynamics in cannulated beagle dogs; assay type: in vivo, dog; conditions: 1.5 mg/kg oral
Procedure, shortened: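 Six male cannulated beagle dogs received a single 1.5 mg/kg oral dose in 1% hydroxyethylcellulose. Plasma was sampled pre-dose and at 0.5–48 h. CSF was sampled 0.5 h pre-dose (baseline) and at 3, 6, 9, 24 and 48 h. Aβ1–x was measured by sandwich ELISA (m266.2 capture, biotinylated 3D6 reporter), averaged across dogs and expressed relative to baseline. Statistics: ANOVA with Tukey post hoc.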

[5] = Plasma and CSF pharmacokinetics in beagle dogs; assay type: in vivo, dog
[6] = Clinical single-dose plasma pharmacokinetics; assay type: in vivo, human; conditions: for Cmax / AUC (0∞) / t1/2 / CLR: geometric mean (CV%); for tmax: median (range)
Procedure, shortened: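 Healthy subjects received single oral doses of placebo or 0.1 mg (n = 3 per group), or 0.4, 1.6, 5, 15 or 45 mg (n = 8 per group). Plasma was sampled immediately pre-dose and up to 120 h post-dose. Reported parameters were Cmax, tmax, terminal t1/2, AUC0–∞, clearance and apparent volume of distribution.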

[7] = Clinical multiple-dose pharmacokinetics; assay type: in vivo, human; conditions: for AUCτ,ss / CLR / t1/2 / tmax: day 14; for AUCτ,ss / CLR / t1/2 / Cmax: geometric mean (CV%); for tmax: median (range); for Cmax: day 14 steady state
Procedure, shortened: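 Healthy subjects took daily oral doses for 14 days. Plasma was sampled up to 24 h after the first dose, before the day-14 dose and up to 120 h after it, plus pre-dose troughs every 2 days to assess steady state. Clearance, apparent volume, tmax and t1/2 were reported. Accumulation ratio = AUCτ,ss divided by first-dose AUCτ, per subject.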

[8] = test system: CSF Aβ1–40 and Aβ1–42 in healthy subjects; test: Clinical single-dose CSF Aβ pharmacodynamics; assay type: in vivo, human
Procedure, shortened: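 Healthy subjects received single doses of 1.6, 10 or 26 mg or placebo. Serial CSF was drawn through an indwelling subarachnoid lumbar catheter from 4 h pre-dose to 36 h post-dose. For each subject, the time of the lowest observed Aβ1–40 and Aβ1–42 concentration, the change from baseline at nadir and the 24 h time-averaged change from baseline were reported.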

[9] = test system: CSF Aβ1–40, Aβ1–42, sAβPPα, sAβPPβ in healthy subjects; test: Clinical multiple-dose CSF pharmacodynamics; assay type: in vivo, human
[10] = 1 mg daily for 14 days, 24 h after final dose
[11] = 26 mg daily for 14 days, samples below LLOQ assigned one-half the LLOQ

Sequence of Porcine gastric mucosa pepsin (P00791 60-385): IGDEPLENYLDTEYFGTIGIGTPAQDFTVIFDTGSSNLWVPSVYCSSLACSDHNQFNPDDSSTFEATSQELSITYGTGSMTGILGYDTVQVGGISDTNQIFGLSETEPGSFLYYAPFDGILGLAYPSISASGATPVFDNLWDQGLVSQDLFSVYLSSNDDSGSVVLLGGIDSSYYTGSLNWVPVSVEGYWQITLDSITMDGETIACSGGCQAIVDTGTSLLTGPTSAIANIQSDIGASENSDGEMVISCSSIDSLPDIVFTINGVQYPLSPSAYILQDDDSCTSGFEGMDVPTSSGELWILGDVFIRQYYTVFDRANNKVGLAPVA

- IC50 [1]: > 14 µM
- free fraction in brain homogenate [3]: 0.026
- mean CSF AUC (3–9 h) ([5]; 1.5 mg/kg oral): 25 nM·h
- mean free plasma AUC (3–9 h) ([5]; 1.5 mg/kg oral): 28 nM·h
- plasma AUC(0-∞) ([5]; 1.5 mg/kg oral, mean±SD): 10812 ± 5195 nM·h
- Cmax ([5]; read-out: maximum plasma concentration (Cmax), 1.5 mg/kg oral, mean±SD): 2.99 ± 0.75 µM
- Renal clearance ([6]; healthy subjects, across dose levels): approximately 1 L/h
- Apparent oral clearance ([6]; healthy subjects, across dose levels except 15 mg): approximately 26 L/h
- terminal t1/2 ([6]; healthy subjects, single oral doses, plasma): approximately 20 h
- Cmax ([6]; single dose 0.1 mg, n = 3): 0.169 (50) ng/mL
- tmax ([6]; single dose 0.1 mg): 3.08 (3.00–6.00) h
- Cmax ([6]; single dose 0.4 mg, n = 8): 0.486 (81) ng/mL
- tmax ([6]; single dose 0.4 mg): 3.55 (3.00–8.00) h
- Cmax ([6]; single dose 1.6 mg, n = 8): 2.89 (70) ng/mL
- AUC (0∞) ([6]; single dose 1.6 mg): 60.6 (49) ng·h/mL
- t1/2 ([6]; single dose 1.6 mg): 23.0 (21) h
- tmax ([6]; single dose 1.6 mg): 3.00 (3.00–4.00) h
- Cmax ([6]; single dose 5 mg, n = 8): 7.91 (56) ng/mL
- AUC (0∞) ([6]; single dose 5 mg): 197 (38) ng·h/mL
- CLR ([6]; single dose 5 mg): 1.09 (64) L/h
- t1/2 ([6]; single dose 5 mg): 19.8 (42) h
- tmax ([6]; single dose 5 mg): 4.03 (2.90–24.12) h
- Cmax ([6]; single dose 15 mg, n = 8): 21.3 (77) ng/mL
- AUC (0∞) ([6]; single dose 15 mg): 393 (84) ng·h/mL
- CLR ([6]; single dose 15 mg): 0.829 (37) L/h
- t1/2 ([6]; single dose 15 mg): 19.5 (25) h
- tmax ([6]; single dose 15 mg): 3.01 (1.98–4.00) h
- Cmax ([6]; single dose 45 mg, n = 8): 92.5 (47) ng/mL
- AUC (0∞) ([6]; single dose 45 mg): 1680 (34) ng·h/mL
- CLR ([6]; single dose 45 mg): 1.03 (53) L/h
- t1/2 ([6]; single dose 45 mg): 21.5 (19) h
- tmax ([6]; single dose 45 mg): 2.54 (2.00–4.07) h
- AUCτ,ss ([7]; multiple dose 1 mg): 38.6 (25) ng·h/mL
- CLR ([7]; multiple dose 1 mg): 1.61 (46) L/h
- t1/2 ([7]; multiple dose 1 mg): 33.1 (38) h
- tmax ([7]; multiple dose 1 mg): 4.04 (3.98–4.23) h
- Cmax ([7]; multiple dose 1 mg, n = 8): 2.57 (25) ng/mL
- AUCτ,ss ([7]; multiple dose 6 mg): 151 (54) ng·h/mL
- CLR ([7]; multiple dose 6 mg): 1.09 (86) L/h
- t1/2 ([7]; multiple dose 6 mg): 38.1 (29) h
- tmax ([7]; multiple dose 6 mg): 3.87 (1.95–4.00) h
- Cmax ([7]; multiple dose 6 mg, n = 9): 11.2 (71) ng/mL
- AUCτ,ss ([7]; multiple dose 26 mg): 1020 (50) ng·h/mL
- CLR ([7]; multiple dose 26 mg): 1.29 (39) L/h
- t1/2 ([7]; multiple dose 26 mg): 46.3 (25) h
- tmax ([7]; multiple dose 26 mg): 4.03 (2.00–5.78) h
- Cmax ([7]; multiple dose 26 mg, n = 9): 72.8 (61) ng/mL
Compound: COc1cnc(C(=O)Nc2ccc(F)c([C@]34CN(c5ncc(F)cn5)C[C@H]3CSC(N)=N4)c2)cn1 [LY3202626]
- Cortex C99 decrease vs vehicle ([2]; 3 h): 65%
- Cortex sAβPPβ decrease vs vehicle ([2]; 3 h): 34%
- CSF Aβ1-X reduction vs vehicle, time course ([2]; 3 hrs): 75%
- time CSF Aβ1-x remained significantly suppressed after dosing [4]: 24 h
- maximal reduction of CSF Aβ1-x ([4]; 9 h time point): ~80%
- reduction of plasma Aβ1-x ([4]; 48 h time point): approximately 40%
- suppression of plasma Aβ1-x levels ([4]; by 2 h after dosing, vs baseline): up to 80%
- CSF Aβ1–42 mean reduction from baseline at nadir ([8]; single dose 1.6 mg): –33.4%
- time of mean nadir of CSF Aβ1–42 ([8]; single dose 1.6 mg): approximately 10 h
- CSF Aβ1–42 mean reduction from baseline at nadir ([8]; single dose 26 mg): –71.6%
- time of mean nadir of CSF Aβ1–42 ([8]; single dose 26 mg): approximately 28 h
- decrease in CSF Aβ1–40 from baseline [9, 10]: approximately 50%
- decrease in CSF Aβ1–42 from baseline [9, 10]: approximately 50%
- lowering of CSF Aβ species, modeling of the clinical data ([9]; 12 mg QD): at least 90%
- increase in CSF sAβPPα from baseline ([9]; 26 mg daily for 14 days): 111%
- reduction in CSF sAβPPβ from baseline ([9]; 26 mg daily for 14 days): 92.7%
- reduction in CSF Aβ1–40 from baseline [9, 11]: approximately 94%
- reduction in CSF Aβ1–42 from baseline [9, 11]: approximately 94%
- decrease in CSF sAβPPβ ([9]; multiple doses of 6 mg): more than 70%
